Laboratory results as given in ChEMBL document CHEMBL1123067, “Evaluation of the brain-specific delivery of radioiodinated (iodophenyl)alkyl-substituted amines coupled to a dihydropyridine carrier” (J Med Chem, 1985).

Assays:
Format in all cases: ADME, organism-based
[1] = tested on: Rattus norvegicus; assay: Distribution of radioactivity in heart tissues of Sprague-Dawley rats after 30 min injection by intravenously; value ranges from 0.75-1.03; settings: in vivo, iv, 0.5 h
In short: (§1)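 Female Sprague-Dawley rats, 10–12 weeks old (170–200 g), fed ad libitum. The ¹²⁵I-labelled agent was dissolved in minimal Me2SO, diluted with saline to a final 20% Me2SO, filtered (0.22 μm), and injected into a lateral tail vein under ether anaesthesia. Tissues were counted against samples of the injected solution and expressed as % injected dose/g (mean, range). Brain/blood ratio is from the means.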

[2] = tested on: Rattus norvegicus; assay: Distribution of radioactivity in lung tissues of Sprague-Dawley rats after 15 min injection by intravenously; value ranges from 1.05-1.5; settings: in vivo, iv, 0.25 h
[3] = tested on: Rattus norvegicus; assay: Distribution of radioactivity in lung tissues of Sprague-Dawley rats after 60 min injection by intravenously; value ranges from 0.61-0.86; settings: in vivo, iv, 1 h
[4] = tested on: Rattus norvegicus; assay: Distribution of radioactivity in blood tissues of Sprague-Dawley rats after 30 min injection by intravenously; value ranges from 0.73-0.85; settings: in vivo, iv, 0.5 h; in short: as §1
[5] = Brain to blood ratio in Sprague-Dawley rats after 30 min injection by intravenously; settings: rat, brain and blood, iv; in short: as §1
[6] = tested on: Rattus norvegicus; assay: Distribution of radioactivity in blood tissues of Sprague-Dawley rats after 60 min injection by intravenously; value ranges from 0.54-0.63; settings: in vivo, iv, 1 h; in short: as §1
[7] = tested on: Rattus norvegicus; assay: Distribution of radioactivity in blood tissues of Sprague-Dawley rats after 15 min injection by intravenously; value ranges from 0.97-1.12; settings: in vivo, iv, 0.25 h; in short: as §1
[8] = tested on: Rattus norvegicus; assay: Distribution of radioactivity in heart tissues of Sprague-Dawley rats after 5 min injection by intravenously; value ranges from 1.24-1.46; settings: in vivo, iv
[9] = tested on: Rattus norvegicus; assay: Distribution of radioactivity in liver tissues of Sprague-Dawley rats after 15 min injection by intravenously; value ranges from 2.43-2.92; settings: in vivo, iv, 0.25 h
[10] = tested on: Rattus norvegicus; assay: Distribution of radioactivity in lung tissues of Sprague-Dawley rats after 30 min injection by intravenously; value ranges from 0.86-1.13; settings: in vivo, iv, 0.5 h
[11] = tested on: Rattus norvegicus; assay: Distribution of radioactivity in brain tissues of Sprague-Dawley rats after 5 min injection by intravenously; value ranges from 0.28-0.37; settings: in vivo, iv; in short: as §1
[12] = tested on: Rattus norvegicus; assay: Distribution of radioactivity in kidney tissues of Sprague-Dawley rats after 15 min injection by intravenously; value ranges from 2.24-3.12; settings: in vivo, iv, 0.25 h
[13] = tested on: Rattus norvegicus; assay: Distribution of radioactivity in lung tissues of Sprague-Dawley rats after 5 min injection by intravenously; value ranges from 1.35-1.74; settings: in vivo, iv
[14] = Brain to blood ratio in Sprague-Dawley rats after 5 min injection by intravenously; settings: rat, brain and blood, iv; in short: as §1
[15] = Brain to blood ratio in Sprague-Dawley rats after 60 min injection by intravenously; settings: rat, brain and blood, iv; in short: as §1
[16] = tested on: Rattus norvegicus; assay: Distribution of radioactivity in brain tissues of Sprague-Dawley rats after 15 min injection by intravenously; value ranges from 0.20-0.25; settings: in vivo, iv, 0.25 h; in short: as §1
[17] = tested on: Rattus norvegicus; assay: Distribution of radioactivity in blood tissues of Sprague-Dawley rats after 5 min injection by intravenously; value ranges from 1.38-1.5; settings: in vivo, iv; in short: as §1
[18] = Brain to blood ratio in Sprague-Dawley rats after 15 min injection by intravenously; settings: rat, brain and blood, iv; in short: as §1
[19] = tested on: Rattus norvegicus; assay: Distribution of radioactivity in heart tissues of Sprague-Dawley rats after 60 min injection by intravenously; value ranges from 0.64-0.86; settings: in vivo, iv, 1 h
[20] = tested on: Rattus norvegicus; assay: Distribution of radioactivity in kidney tissues of Sprague-Dawley rats after 30 min injection by intravenously; value ranges from 1.56-1.83; settings: in vivo, iv, 0.5 h
[21] = tested on: Rattus norvegicus; assay: Distribution of radioactivity in kidney tissues of Sprague-Dawley rats after 60 min injection by intravenously; value ranges from 1.17-1.48; settings: in vivo, iv, 1 h
[22] = tested on: Rattus norvegicus; assay: Distribution of radioactivity in brain tissues of Sprague-Dawley rats after 30 min injection by intravenously; value ranges from 0.17-0.20; settings: in vivo, iv, 0.5 h; in short: as §1
[23] = tested on: Rattus norvegicus; assay: Distribution of radioactivity in liver tissues of Sprague-Dawley rats after 5 min injection by intravenously; value ranges from 2.98-3.22; settings: in vivo, iv
[24] = tested on: Rattus norvegicus; assay: Distribution of radioactivity in brain tissues of Sprague-Dawley rats after 60 min injection by intravenously; value ranges from 0.15-0.19; settings: in vivo, iv, 1 h; in short: as §1
[25] = tested on: Rattus norvegicus; assay: Distribution of radioactivity in liver tissues of Sprague-Dawley rats after 30 min injection by intravenously; value ranges from 1.77-2.08; settings: in vivo, iv, 0.5 h
[26] = tested on: Rattus norvegicus; assay: Distribution of radioactivity in heart tissues of Sprague-Dawley rats after 15 min injection by intravenously; value ranges from 0.89-1.24; settings: in vivo, iv, 0.25 h; in short: as §1
[27] = tested on: Rattus norvegicus; assay: Distribution of radioactivity in kidney tissues of Sprague-Dawley rats after 5 min injection by intravenously; value ranges from 3.18-4.74; settings: in vivo, iv
[28] = tested on: Rattus norvegicus; assay: Distribution of radioactivity in liver tissues of Sprague-Dawley rats after 60 min injection by intravenously; value ranges from 1.12-1.44; settings: in vivo, iv, 1 h

CN1C=CCC(C(=O)NCCc2ccc([125I])cc2)=C1
Distribution [1]: 0.86% | Distribution [2]: 1.2% | Distribution [3]: 0.66% | Distribution [4]: 0.77% | Kp at 0.5 h [5]: 0.23 | Distribution [6]: 0.57% | Distribution [7]: 1.03% | Distribution [8]: 1.37% | Distribution [9]: 2.63% | Distribution [10]: 0.97% | Distribution [11]: 0.32% | Distribution [12]: 2.54% | Distribution [13]: 1.48% | Kp at 5 min [14]: 0.22 | Kp at 1 h [15]: 0.29 | Distribution [16]: 0.22% | Distribution [17]: 1.42% | Kp at 0.25 h [18]: 0.21 | Distribution [19]: 0.72% | Distribution [20]: 1.72% | Distribution [21]: 1.28% | Distribution [22]: 0.18% | Distribution [23]: 3.1% | Distribution [24]: 0.17% | Distribution [25]: 1.89% | Distribution [26]: 1.08% | Distribution [27]: 4.19% | Distribution [28]: 1.24%
